ChEMBL document CHEMBL1153853, “Colon-specific mutual amide prodrugs of 4-aminosalicylic acid for their mitigating effect on experimental colitis in rats” (Eur J Med Chem, 2009)
Activity calls are given as the source filed them. The calls are words filed in the database; no cut-off is given here.

How the values were obtained:
Rattus norvegicus [1] = species on record: Rattus norvegicus; assay: Antiinflammatory activity against TNBS-induced Wistar rat colitis model assessed as decrease in ratio of colon to body weight treated rectally 3 days after TNBS induction for 8 days measured after 24 hrs of last treatment; type: functional, organism-based; conditions: in the assay text read “treated orally” for “treated rectally”
Summary of the method: (§1)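 Wistar rats (200–250 g, 12–15 weeks, n = 6/group), fasted 48 h, given TNBS 100 mg/kg in 50% ethanol (500 µl) intrarectally 8 cm via catheter under light ether; untreated 3 days, then dosed (controls got 1% carboxymethylcellulose); 11-day study. Sacrificed 24 h after last dose under isoflurane; 8 cm colon excised, colon/body weight ratio taken; mean of six.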

Rattus norvegicus [2] = assay: Antiinflammatory activity against TNBS-induced Wistar rat colitis model assessed as decrease in severity of inflammation treated po 3 days after TNBS induction measured on day 7; type: functional, organism-based
Summary of the method: (§2)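 TNBS colitis in Wistar rats (100 mg/kg in 50% ethanol, intrarectal, 48 h fast), left untreated 3 days before dosing, vehicle 1% carboxymethylcellulose. Weight loss, stool consistency and rectal bleeding scored daily over 11 days; the daily clinical activity score is the average of the three, 0 (healthy) to 4 (maximal colitis); mean of six rats.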

Rattus norvegicus [3] = species on record: Rattus norvegicus; assay: Antiinflammatory activity against TNBS-induced Wistar rat colitis model assessed as decrease in severity of inflammation treated rectally 3 days after TNBS induction measured on day 7; type: functional, organism-based; conditions: in the assay text read “treated orally” for “treated rectally”; summary of the method: as §2
Rattus norvegicus [4] = assay: Antiinflammatory activity against TNBS-induced Wistar rat colitis model assessed as decrease in ratio of colon to body weight treated po 3 days after TNBS induction for 8 days measured after 24 hrs of last treatment; type: functional; summary of the method: as §1
Rattus norvegicus [5] = assay: Antiinflammatory activity against TNBS-induced po dosed Wistar rat colitis model assessed as inhibition of MPO activity in neutrophils per 100 mg of tissue; type: functional
Summary of the method: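 Colonic tissue from TNBS-colitis rats given oral treatment; MPO measured by the Krawisz method, one unit degrading […] hydrogen peroxide at 25 °C; reported as mU per 100 mg wet tissue.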

Pancreas = assay: Toxicity in rat pancreas; type: tissue-based; conditions: in vivo
Liver = assay: Toxicity in rat liver; type: tissue-based; conditions: in vivo
Rattus norvegicus [6] = assay: Ulcerogenic effect in rat colon assessed as ulcer index at 2258.01 mg/kg by Rainsford's cold stress method; type: toxicity, organism-based; parameters: dose 2258.01 mg/kg; conditions: in vivo
[7] = Aqueous solubility of the compound; type: physicochemical; conditions: water (aqueous)
Summary of the method: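 Solubility in distilled water at room temperature (25 ± 1 °C).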

[8] = Partition coefficient, log p in n-octanol/phosphate buffer at pH 7.4; type: physicochemical
Summary of the method: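 Partitioning between n-octanol and phosphate buffer pH 7.4 at 25 ± 1 °C.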

[9] = Stability assessed as half life in hydrochloric acid buffer at pH 1.2; type: physicochemical
Summary of the method: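 10 mg prodrug in 900 ml HCl buffer pH 1.2 (0.05 M, ionic strength 0.5 set with KCl) at 37 ± 1 °C for 10 h. Remaining prodrug followed by UV at 251 and 285 nm; first-order kinetics, triplicate.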

[10] = Stability assessed as half life in phosphate buffer at pH 7.4; type: physicochemical
Summary of the method: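 Same set-up in phosphate buffer pH 7.4 (0.05 M, ionic strength 0.5 with KCl), 37 ± 1 °C, 10 h. Remaining prodrug read by UV at 255 and 290 nm; first-order kinetics, triplicate.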

[11] = Half life in rat fecal matter assessed as release of 4-aminosalicylic acid; type: ADME, tissue-based, Feces; conditions: in vitro
Summary of the method: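 Prodrug in phosphate buffer pH 7.4 (250 µg/ml, diluted to 50 µg/ml in 5 ml) added to 1 g fresh rat feces; incubated 37 °C anaerobically in a CO2 incubator for up to 20 h. Remaining prodrug read by UV at 255 nm (4AP) or 290 nm (4AT) against calibration curves; first-order fits, triplicate, mean K.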

Rattus norvegicus [12] = assay: Half life in TNBS-induced po dosed Wistar rat colitis model assessed as assessed as release of 4-aminosalicylic acid; type: ADME, organism-based; conditions: in vivo
Rattus norvegicus [13] = assay: Ulcerogenic effect in rat colon assessed as ulcer index at 2263.75 mg/kg by Rainsford's cold stress method; type: toxicity, organism-based; parameters: dose 2263.75 mg/kg; conditions: in vivo
Rattus norvegicus [14] = assay: Ulcerogenic effect in rat colon assessed as ulcer index at 1154.30 mg/kg by Rainsford's cold stress method; type: toxicity, organism-based; parameters: dose 1154.3 mg/kg; conditions: in vivo, 1154.3 mg/kg
Rattus norvegicus [15] = species on record: Rattus norvegicus; assay: Antiinflammatory activity against TNBS-induced Wistar rat colitis model assessed as decrease in severity of inflammation treated rectally 3 days after TNBS induction for 8 days measured after 24 hrs of last treatment; type: functional, organism-based; summary of the method: as §2
Rattus norvegicus [16] = assay: Inhibition of TNBS-induced morphological change in rectaly administered Wistar rat colon; type: functional, organism-based
Rattus norvegicus [17] = assay: Half life in TNBS-induced po dosed Wistar rat colitis model assessed as assessed as release of 5-aminosalicylic acid; type: ADME, organism-based; conditions: in vivo
Rattus norvegicus [18] = assay: Ulcerogenic effect in rat colon assessed as ulcer index at 3000 mg/kg by Rainsford's cold stress method; type: toxicity, organism-based; parameters: dose 3000 mg/kg; conditions: in vivo

SMILES	solubility [7] [mg/mL]	logD [8]	half-life [9] [h]	half-life [10] [h]	t1/2 [11] [h]	t1/2 (Rattus norvegicus [12]) [h]	t1/2 (Rattus norvegicus [17]) [h]	Activity (Rattus norvegicus [1])	Activity (Rattus norvegicus [2])	Activity (Rattus norvegicus [3])	Ratio (Rattus norvegicus [4])	Activity (Rattus norvegicus [5]) [mU]	Activity (Pancreas)	Activity (Liver)	UI (Rattus norvegicus [6])	UI (Rattus norvegicus [13])	UI (Rattus norvegicus [14])	Activity (Rattus norvegicus [15])	Activity (Rattus norvegicus [16])	UI (Rattus norvegicus [18])
Nc1ccc(C(=O)N[C@H](Cc2ccccc2)C(=O)[O-])c(O)c1.[Na+]	330	-0.21	> 10	> 10	6.87	6	–	Active	Active	Active	0.0073	46.57	Non-toxic	Non-toxic	–	6	–	–	–	–
N[C@H](Cc1ccccc1)C(=O)O [D-PHENYLALANINE]	–	–	–	–	–	–	–	Active	Active	Active	–	61.43	–	–	–	–	–	Active	Active	–
Nc1ccc(O)c(C(=O)O)c1 [MESALAMINE]	–	–	–	–	–	–	–	–	Active	Active	–	60.85	–	–	–	–	60.03	–	–	–
O=C(O)c1cc(/N=N/c2ccc(S(=O)(=O)Nc3ccccn3)cc2)ccc1O [SULFASALAZINE]	–	–	–	–	–	–	2	–	Active	Active	–	46.63	–	–	–	–	–	–	–	5.83
N[C@@H](Cc1c[nH]c2ccccc12)C(=O)O [TRYPTOPHAN]	–	–	–	–	–	–	–	Active	Active	Active	–	72.25	–	–	–	–	–	Active	Active	–

Further lines, with some results ahead:

solubility [7] [mg/mL]	logD [8]	half-life [9] [h]	half-life [10] [h]	t1/2 [11] [h]	t1/2 (Rattus norvegicus [12]) [h]	t1/2 (Rattus norvegicus [17]) [h]	SMILES	Activity (Rattus norvegicus [1])	Activity (Rattus norvegicus [2])	Activity (Rattus norvegicus [3])	Ratio (Rattus norvegicus [4])	Activity (Rattus norvegicus [5]) [mU]	Activity (Pancreas)	Activity (Liver)	UI (Rattus norvegicus [6])	UI (Rattus norvegicus [13])	UI (Rattus norvegicus [14])	Activity (Rattus norvegicus [15])	Activity (Rattus norvegicus [16])	UI (Rattus norvegicus [18])
260	-0.19	> 10	> 10	5.72	6	–	Nc1ccc(C(=O)N[C@@H](Cc2c[nH]c3ccccc23)C(=O)[O-])c(O)c1.[Na+]	Active	Active	Active	0.0071	49.24	Non-toxic	Non-toxic	8.4	–	–	–	–	–
–	1.01	–	–	–	–	–	Nc1ccc(C(=O)O)c(O)c1 [AMINOSALICYLIC ACID]	Active	Active	Active	–	70.51	–	–	–	–	69.61	–	–	–
–	–	–	–	–	–	2	Nc1ccc(S(=O)(=O)Nc2ccccn2)cc1 [SULFAPYRIDINE]	–	–	–	–	–	–	–	–	–	–	–	–	–
